Reference: ChEMBL document CHEMBL1649143, “In vitro activities of fluconazole and voriconazole against clinical isolates of Candida spp. determined by disk diffusion testing in Turin, Italy” (2009)
Values after ≈ are worked out from the molar mass of the structure shown.

Assays:
Pichia kudriavzevii [1] = assay: Antifungal activity against Candida krusei assessed as percent susceptible isolates at 25 ug/disc by CLSI M44-A disk diffusion method; type: functional
How it was run: (§1)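 Agar disk diffusion per CLSI M44-A on clinical Candida isolates collected in Turin, Italy; 1,024 isolates tested in total. Each isolate was classed as susceptible (S), susceptible-dose dependent (SDD) or resistant (R), and the percentage of isolates per species in each category was reported.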

Nakaseomyces glabratus [2] = assay: Antifungal activity against Candida glabrata assessed as percent resistant isolates at 25 ug/disc by CLSI M44-A disk diffusion method; type: functional; how it was run: as §1
Cyberlindnera jadinii = assay: Antifungal against Candida utilis assessed as percent susceptible isolates at 25 ug/disc by CLSI M44-A disk diffusion method; type: functional
How it was run: (§2)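 Clinical yeast isolates tested by agar disk diffusion per CLSI M44-A. Zone diameters were converted to MICs by an automated zone-reading system applying species-specific linear regression against reference dilution MICs. Isolates were classed as susceptible, susceptible-dose dependent or resistant using CLSI MIC breakpoints, and reported as number and percent susceptible per species.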

Pichia kudriavzevii [3] = assay: Antifungal activity against Candida krusei assessed as percent resistant isolates at 25 ug/disc by CLSI M44-A disk diffusion method; type: functional; how it was run: as §1
Candida tropicalis [4] = assay: Antifungal activity against Candida tropicalis assessed as dose dependent percent susceptible isolates at 25 ug/disc by CLSI M44-A disk diffusion method; type: functional; how it was run: as §1
Clavispora lusitaniae = assay: Antifungal activity against Candida lusitaniae assessed as percent susceptible isolates at 25 ug/disc by CLSI M44-A disk diffusion method; type: functional; how it was run: as §2
[5] = Antifungal activity against Candida membranifaciens assessed as percent susceptible isolates at 25 ug/disc by CLSI M44-A disk diffusion method; type: functional; how it was run: as §2
[6] = Antifungal activity against Candida humicola assessed as percent susceptible isolates at 25 ug/disc by CLSI M44-A disk diffusion method; type: functional; how it was run: as §2
Kluyveromyces marxianus [7] = assay: Antifungal activity against Candida kefyr assessed as percent susceptible isolates at 25 ug/disc by CLSI M44-A disk diffusion method; type: functional; how it was run: as §1
Candida = assay: Antifungal activity against Candida sp. by reference dilution method; type: functional
Pichia kudriavzevii [8] = assay: Antifungal activity against Candida krusei assessed as dose dependent percent susceptible isolates at 25 ug/disc by CLSI M44-A disk diffusion method; type: functional; how it was run: as §1
Nakaseomyces glabratus [9] = assay: Antifungal activity against Candida glabrata assessed as percent susceptible isolates at 25 ug/disc by CLSI M44-A disk diffusion method; type: functional; how it was run: as §1
Kluyveromyces marxianus [10] = assay: Antifungal activity against Candida kefyr assessed as percent resistant isolates at 25 ug/disc by CLSI M44-A disk diffusion method; type: functional; how it was run: as §1
Candida parapsilosis [11] = assay: Antifungal activity against Candida parapsilosis by reference dilution method; type: functional; settings: Lodderomyces parapsilosis
[Candida] intermedia = Antifungal activity against Candida intermedia assessed as percent susceptible isolates at 25 ug/disc by CLSI M44-A disk diffusion method; type: functional, Sungouiella intermedia; how it was run: as §2
Candida parapsilosis [12] = assay: Antifungal activity against Candida parapsilosis assessed as percent susceptible isolates at 25 ug/disc by CLSI M44-A disk diffusion method; type: functional; how it was run: as §1
Pichia norvegensis [13] = assay: Antifungal activity against Candida norvegensis by reference dilution method; type: functional
Nakaseomyces glabratus [14] = assay: Antifungal activity against Candida glabrata by reference dilution method; type: functional
Candida albicans [15] = assay: Antifungal activity against Candida albicans by reference dilution method; type: functional
Candida tropicalis [16] = assay: Antifungal activity against Candida tropicalis by reference dilution method; type: functional
Nakaseomyces glabratus [17] = assay: Antifungal activity against Candida glabrata assessed as dose dependent percent susceptible isolates at 25 ug/disc by CLSI M44-A disk diffusion method; type: functional; how it was run: as §1
Candida tropicalis [18] = assay: Antifungal activity against Candida tropicalis assessed as percent susceptible isolates at 25 ug/disc by CLSI M44-A disk diffusion method; type: functional; how it was run: as §1
Candida parapsilosis [19] = assay: Antifungal activity against Candida parapsilosis assessed as dose dependent percent susceptible isolates at 25 ug/disc by CLSI M44-A disk diffusion method; type: functional; how it was run: as §1
Candida tropicalis [20] = assay: Antifungal activity against Candida tropicalis assessed as percent resistant isolates at 25 ug/disc by CLSI M44-A disk diffusion method; type: functional; how it was run: as §1
Pichia norvegensis [21] = assay: Antifungal activity against Candida norvegensis assessed as dose dependent percent susceptible isolates at 25 ug/disc by CLSI M44-A disk diffusion method; type: functional; how it was run: as §1
Pichia kudriavzevii [22] = assay: Antifungal activity against Candida krusei by reference dilution method; type: functional
Candida albicans [23] = assay: Antifungal activity against Candida albicans assessed as percent resistant isolates at 25 ug/disc by CLSI M44-A disk diffusion method; type: functional; how it was run: as §1
Candida albicans [24] = assay: Antifungal activity against Candida albicans assessed as percent susceptible isolates at 25 ug/disc by CLSI M44-A disk diffusion method; type: functional; how it was run: as §1
Pichia norvegensis [25] = assay: Antifungal activity against Candida norvegensis assessed as percent resistant isolates at 25 ug/disc by CLSI M44-A disk diffusion method; type: functional; how it was run: as §1
Candida albicans [26] = assay: Antifungal activity against Candida albicans assessed as dose dependent percent susceptible isolates at 25 ug/disc by CLSI M44-A disk diffusion method; type: functional; how it was run: as §1
[27] = Antifungal activity against Candida holmii assessed as percent susceptible isolates at 25 ug/disc by CLSI M44-A disk diffusion method; type: functional; settings: Kazachstania exigua; how it was run: as §2
Kluyveromyces marxianus [28] = assay: Antifungal activity against Candida kefyr by reference dilution method; type: functional
Pichia fermentans = assay: Antifungal activity against Candida lambica assessed as percent susceptible isolates at 25 ug/disc by CLSI M44-A disk diffusion method; type: functional; how it was run: as §2
Diutina rugosa = assay: Antifungal activity against Candida rugosa assessed as percent susceptible isolates at 25 ug/disc by CLSI M44-A disk diffusion method; type: functional; how it was run: as §2

## OC(Cn1cncn1)(Cn1cncn1)c1ccc(F)cc1F [FLUCONAZOLE]
Pichia kudriavzevii [1]
  Activity: 11%
Nakaseomyces glabratus [2]
  Activity: 9%
Cyberlindnera jadinii
  Activity: 92.9%
Pichia kudriavzevii [3]
  Activity: 68%
Candida tropicalis [4]
  Activity: 3%
Clavispora lusitaniae
  Activity: 92.9%
[5]
  Activity: 92.9%
[6]
  Activity: 92.9%
Kluyveromyces marxianus [7]
  Activity: 96%
Candida
  MIC50: 2 mg/L (≈ 6.53 µM)
  MIC90: 128 mg/L (≈ 418 µM)
Pichia kudriavzevii [8]
  Activity: 21%
Nakaseomyces glabratus [9]
  Activity: 82%
Kluyveromyces marxianus [10]
  Activity: 4%
Candida parapsilosis [11]
  MIC50: 0.5 mg/L (≈ 1.63 µM)
  MIC90: 4 mg/L (≈ 13.1 µM)
[Candida] intermedia
  Activity: 92.9%
Candida parapsilosis [12]
  Activity: 96%
Pichia norvegensis [13]
  MIC50: 128 mg/L (≈ 418 µM)
  MIC90: 256 mg/L (≈ 836 µM)
Nakaseomyces glabratus [14]
  MIC50: 4 mg/L (≈ 13.1 µM)
  MIC90: 64 mg/L (≈ 209 µM)
Candida albicans [15]
  MIC50: 0.5 mg/L (≈ 1.63 µM)
  MIC90: 4 mg/L (≈ 13.1 µM)
Candida tropicalis [16]
  MIC50: 2 mg/L (≈ 6.53 µM)
  MIC90: 16 mg/L (≈ 52.2 µM)
Nakaseomyces glabratus [17]
  Activity: 9%
Candida tropicalis [18]
  Activity: 92%
Candida parapsilosis [19]
  Activity: 4%
Candida tropicalis [20]
  Activity: 5%
Pichia norvegensis [21]
  Activity: 21%
Pichia kudriavzevii [22]
  MIC50: 128 mg/L (≈ 418 µM)
  MIC90: 256 mg/L (≈ 836 µM)
Candida albicans [23]
  Activity: 1%
Candida albicans [24]
  Activity: 98%
Pichia norvegensis [25]
  Activity: 79%
Candida albicans [26]
  Activity: 1%
[27]
  Activity: 92.9%
Kluyveromyces marxianus [28]
  MIC50: 0.25 mg/L (≈ 0.816 µM)
  MIC90: 0.25 mg/L (≈ 0.816 µM)
Pichia fermentans
  Activity: 92.9%
Diutina rugosa
  Activity: 92.9%
